Our source for the inhibition in vivo, ED50 and LD50 values is ChEMBL document CHEMBL1122935, “3-(1-Indolinyl)benzylamines: a new class of analgesic agents” (J Med Chem, 1985).

For series [1], the system named is Mus musculus. The experiment in a line: Inhibition of PQW-writhing in mice on subcutaneous administration at dose 10 mg/kg; Moderate activity in the range of 35-69%. The following applies: sc. It counts as functional. A general note: In writhing tests, fewer writhes than in controls are read as antinociception.
Series [2] relates to Mus musculus. The experiment in a line: inhibition of PQW-writhing in mice on subcutaneous administration at dose 10 mg/kg. compound showed moderate activity in the range of 35-69%. It counts as functional. The following applies: sc.
The subject of series [3] is Mus musculus. Briefly: inhibition of PQW-writhing in mice on subcutaneous administration at dose 10 mg/kg. compound showed slight activity in the range of 10-34%,. It counts as functional. The following applies: sc.
Series [4] concerns Mus musculus. Briefly: Inhibition of PQW-writhing in mice on subcutaneous administration at dose 10 mg/kg. The class given is functional. The note with it: sc.
Series [5] can be described thus: Compound was tested for the approximate analgesic lethal dose (ALD50) on rats. The class given is ADME, organism-based. The note with it: rat, in vivo; read-out: ALD50.
The species named for series [6] is Rattus norvegicus. The experiment in a line: The analgesic activity by D'Armour-Smith tail-flick assay in rats. It counts as functional. A digest of the protocol: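 Rat tail-flick test. Compound was given sc in distilled water at 4, 8, 16 and 32 mg/kg, and percent analgesic activity was recorded at each dose. ED50 was calculated by Litchfield-Wilcoxon analysis with 95% confidence limits.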
(In general: Thermal pain tests record how soon the animal reacts.)

Series [7] relates to Mus musculus. Briefly: (§1) Oral anti-writhing activity at a dose of 25 mg/kg administered perorally in PQW assay. The class given is functional. A digest of the protocol:
(§2)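 Mouse phenylquinone writhing assay with the compound given orally at 25 mg/kg. Writhing was induced with 0.125% phenyl-p-benzoquinone in 5% aqueous ethanol, 10 mL/kg ip. Writhes were counted over 10 min after a 5-min wait, and percent inhibition was calculated against vehicle-treated controls.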

For series [8], the system named is Rattus norvegicus. The description is as §1. It counts as functional. An outline of the steps:
as §2

Series [9] has as its system Mus musculus. The experiment in a line: Inhibition of PQW-writhing in mice on subcutaneous administration at dose 10 mg/kg; Slight activity in the range of 10-34%. The class given is functional. The following applies: sc.
In series [10] the test system is Mus musculus. The experiment in a line: Inhibition of PQW-writhing in mice on subcutaneous administration at dose 25 mg/kg; Range of inhibition 35-69% (moderate activity). The class given is functional. The following applies: sc.
The test system of series [11] is Mus musculus. The experiment in a line: Inhibition of PQW-writhing in mice on subcutaneous administration at dose 10 mg/kg. compound showed 10-34% inhibition (slight activity). The class given is functional. The following applies: sc.
Series [12] relates to Mus musculus. Briefly: inhibition of PQW-writhing in mice on subcutaneous administration at dose 10 mg/kg. compound showed slight activity in the range of 10-34%. It counts as functional. The note with it: sc.

Turning to `NCc1cccc(CN2CCc3ccccc32)c1`, testing at 10 mg/kg in series [1] gave an inhibition in vivo of 69%.

With `COc1ccc2c(ccn2-c2cccc(CN)c2)c1`, testing at 10 mg/kg in series [2] gave an inhibition in vivo of 69%.

With `O=C(Cc1ccccc1)NCc1cccc(N2CCc3ccccc32)c1`, testing at 10 mg/kg in series [2] gave an inhibition in vivo of 69%.

For `CCOC(=O)NCc1cccc(N2CCc3ccccc32)c1`, the inhibition in vivo (commonly the change of the read-out against control, counted positive when it falls) at 10 mg/kg in series [3] stood at 34%.

In turn, `COc1ccc2c(c1)CCN2c1cccc(CN)c1` gave an inhibition in vivo at 10 mg/kg in series [2] of 69%.

In the case of `NCc1cccc(N2CCc3ccccc32)c1`, the median effective dose (ED50) (in general, the dose that gives a 50% effect, or the effect in half of the subjects) in [4] worked out at 4.2 mg/kg; in series [6] it was 27 mg/kg. In series [5], the LD50 is more than 100 mg/kg. In addition, the inhibition in vivo at 25 mg/kg in series [7] turned out to be 36%; in [8], 19%.

Compound `COc1ccc2c(c1)CCN2Cc1cccc(CN)c1` returned an inhibition in vivo at 10 mg/kg in series [9] of 34%.

Take `NCc1cccc(CN2CCc3cc(Cl)ccc32)c1`: the 50% effective dose (ED50) in series [4] was determined as 20.2 mg/kg.

Regarding `NCc1cccc(N2CCc3cc(Cl)ccc32)c1`, the ED50 in [4] was 4.2 mg/kg.

Consider `NCc1ccccc1N1CCc2ccccc21`, for which the 50% effect level in series [4] (ED50) was put at a dose of 14.1 mg/kg.

On to `CN(C)Cc1cccc(N2CCc3ccccc32)c1`, for which 10 mg/kg produced 34% inhibition in vivo in [3].

`Nc1ccccc1N1CCc2ccccc21` registered an inhibition in vivo at 25 mg/kg in series [10] of 43%.

In the case of `c1cc(CNCC2CC2)cc(N2CCc3ccccc32)c1`, in series [2], the inhibition in vivo at 10 mg/kg amounted to 69%.

In series [2], `CC(N)c1cccc(N2CCc3ccccc32)c1` (centres undefined) had an inhibition in vivo at 10 mg/kg of 69%.

In [2], `NCCc1cccc(N2CCc3ccccc32)c1` came in with an inhibition in vivo at 10 mg/kg of 69%.

In series [3], `CNCc1cccc(N2CCc3ccccc32)c1` displayed an inhibition in vivo at 10 mg/kg of 34%.

In series [11], `NCc1ccc(N2CCc3ccccc32)cc1` showed an inhibition in vivo at 10 mg/kg of 34%.

For the compound `NCc1cccc(-n2ccc3ccccc32)c1`, the ED50 in series [4] was determined as 19.1 mg/kg.

`O=C(NCc1cccc(N2CCc3ccccc32)c1)C1CC1` displayed an inhibition in vivo at 10 mg/kg in [2] of 69%.

As to `c1ccc(CCNCc2cccc(N3CCc4ccccc43)c2)cc1`, the inhibition in vivo at 10 mg/kg in series [3] is 34%.

Take `NCc1cccc(-n2ccc3cc(Cl)ccc32)c1`: the inhibition in vivo at 10 mg/kg in [12] was 34%.

On to `NC(c1ccccc1)c1cccc(N2CCc3ccccc32)c1` (centres undefined), for which the inhibition in vivo at 10 mg/kg in series [2] amounted to 69%.

As to `CC(C)=CCN1CC[C@]2(C)c3cc(O)ccc3C[C@H]1[C@H]2C` [(+)-PENTAZOCINE], the values for the ED50 in series [4] and in series [6] were 2.3 mg/kg and 14.6 mg/kg, respectively.

Turning to `CCC(=O)O[C@](Cc1ccccc1)(c1ccccc1)[C@H](C)CN(C)C` [PROPOXYPHENE], the 50% effect level in [4] (ED50) was put at a dose of 3.9 mg/kg.
